From ChEMBL document CHEMBL1125259, “Lipophilic glycosyl phosphotriester derivatives of AZT: synthesis, NMR transmembrane transport study, and antiviral activity” (1991)

How the values were obtained:
[1] = biological target: Human immunodeficiency virus type 1 reverse transcriptase (Human immunodeficiency virus 1) (UniProt Q72547); assay: Compounds were evaluated for anti-RT activity by MTT dose and %protection was reported at 7 days of culture
Procedure, shortened: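 HIV-1 was preincubated with compound at 25 µM for 60 min at 37 °C, pelleted, and added to CEM-C113 cells (1×10^5 cells/mL) for 60 min at 37 °C. Medium was then replaced without compound. At days 7 and 9, viability was read by MTT assay on 100 µL of cell suspension.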

[2] = biological target: Human immunodeficiency virus type 1 reverse transcriptase (Human immunodeficiency virus 1) (UniProt Q72547); conditions: at 25 µM
[3] = biological target: Human immunodeficiency virus type 1 reverse transcriptase (Human immunodeficiency virus 1) (UniProt Q72547); assay: Percent inhibition measured as the production of HIV reverse transcriptase (RT) in culture supernatant of monocytic U937 on at 11 days at a concentration 5 uM; assay type: functional
Procedure, shortened: (§1)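 U937 cells in RPMI 1640 with 5% heat-inactivated FCS, penicillin, streptomycin and polybrene (2 μg/mL), 37 °C, 5% CO2. Infected with HIV-1 LAV-Bru; compounds diluted in PBS. 50 μL supernatant aliquots were assayed for RT: 1 h, 37 °C, pH 7.8, Mg2+, poly(rA)-oligo(dT), [3H]dTTP, TCA-pyrophosphate stop, filter counting. % inhibition = 100 − 100 × (treated cpm / virus-control cpm).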

[4] = biological target: Human immunodeficiency virus type 1 reverse transcriptase (Human immunodeficiency virus 1) (UniProt Q72547); assay: Compound ability to inhibit the production of HIV reverse transcriptase (RT) in culture supernatant of monocytic U937 on at 7 days at a concentration 5 uM; assay type: functional
Procedure, shortened: (§2)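 HIV-1-infected monocytic U937 cultures were kept up to 14 days with compound. Supernatant RT activity was measured as for CEM-C113, as [³H] cpm/50 µL. % inhibition = 100 − 100 × (cpm of treated samples / cpm of control virus).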

[5] = biological target: Human immunodeficiency virus type 1 reverse transcriptase (Human immunodeficiency virus 1) (UniProt Q72547); assay: Compound ability to inhibit the production of HIV reverse transcriptase (RT) in culture supernatant of CEM-CL13 on at 22 days at a concentration 5 uM; assay type: functional
Procedure, shortened: (§3)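 CEM-C113 cells in RPMI 1640 with 5% heat-inactivated FCS and polybrene (2 µg/mL) were plated at 1×10^5 cells/mL with compound in PBS, in triplicate, and infected with HIV-1 LAV-Bru. From day 7, every 3–4 days, fresh medium with or without drug was added and 50 µL supernatant was taken for RT microassay. The RT microassay used poly(rA)-oligo(dT) and (methyl-³H)dTTP for 1 h at 37 °C, with TCA precipitation, read as cpm/50 µL.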

[6] = biological target: Human immunodeficiency virus type 1 reverse transcriptase (Human immunodeficiency virus 1) (UniProt Q72547); conditions: at 25 µM; remark: listed apart in the source
[7] = biological target: Human immunodeficiency virus type 1 reverse transcriptase (Human immunodeficiency virus 1) (UniProt Q72547); assay: Compound ability to inhibit the production of HIV reverse transcriptase (RT) in culture supernatant of CEM-CL13 on at 15 days at a concentration 1 uM; assay type: functional; procedure, shortened: as §3
[8] = biological target: Human immunodeficiency virus type 1 reverse transcriptase (Human immunodeficiency virus 1) (UniProt Q72547); assay: Compound ability to inhibit the production of HIV reverse transcriptase (RT) in culture supernatant of monocytic U937 on at 11 days at a concentration 0.2 uM; assay type: functional; procedure, shortened: as §2
[9] = biological target: Human immunodeficiency virus type 1 reverse transcriptase (Human immunodeficiency virus 1) (UniProt Q72547); assay: Compound ability to inhibit the production of HIV reverse transcriptase (RT) in culture supernatant of monocytic U937 on at 14 days at a concentration 0.2 uM; assay type: functional; procedure, shortened: as §2
[10] = biological target: Human immunodeficiency virus type 1 reverse transcriptase (Human immunodeficiency virus 1) (UniProt Q72547); assay: Compound ability to inhibit the production of HIV reverse transcriptase (RT) in culture supernatant of CEM-CL13 on at 26 days at a concentration 1 uM; assay type: functional; procedure, shortened: as §3
[11] = biological target: Human immunodeficiency virus type 1 reverse transcriptase (Human immunodeficiency virus 1) (UniProt Q72547); assay: Percent inhibition measured as the production of HIV reverse transcriptase (RT) in culture supernatant of monocytic U937 on at 14 days at a concentration 0.2 uM; assay type: functional; procedure, shortened: as §1
[12] = biological target: Human immunodeficiency virus type 1 reverse transcriptase (Human immunodeficiency virus 1) (UniProt Q72547); assay: Percent inhibition measured as the production of HIV reverse transcriptase (RT) in culture supernatant of monocytic U937 on at 11 days at a concentration 0.2 uM; assay type: functional; procedure, shortened: as §2
[13] = biological target: Human immunodeficiency virus type 1 reverse transcriptase (Human immunodeficiency virus 1) (UniProt Q72547); assay: Percent inhibition measured as the production of HIV reverse transcriptase (RT) in culture supernatant of monocytic U937 on at 7 days at a concentration 0.2 uM; assay type: functional; procedure, shortened: as §1

Row | SMILES | Protection [1] | inhibition [2] | inhibition [3] | Activity (c.p.m. 50ul-1) [4] | Activity (c.p.m. 50ul-1) [5] | inhibition [6] | Activity (c.p.m. 50ul-1) [7] | Activity (c.p.m. 50ul-1) [8] | Activity (c.p.m. 50ul-1) [9] | Activity (c.p.m. 50ul-1) [10] | inhibition [11] | inhibition [12] | inhibition [13]
1 | Cc1cn([C@H]2C[C@H](N=[N+]=[N-])[C@@H](COP(=O)(O)OC[C@H]3OC(O)[C@H](O)[C@@H](O)[C@@H]3O)O2)c(=O)[nH]c1=O (some centres undefined) | 36% | 0% | 0% | 142000 | 1500 | 0% | – | – | – | – | – | – | –
2 | Cc1cn([C@H]2C[C@H](N=[N+]=[N-])[C@@H](COP(=O)(O)OCCO[C@H]3O[C@H](CO)[C@@H](O)[C@H](O)[C@@H]3O)O2)c(=O)[nH]c1=O | – | 41% | 0% | 200000 | 5500 | 20% | – | – | – | – | – | – | –
3 | Cc1cn([C@H]2C[C@H](N=[N+]=[N-])[C@@H](CO)O2)c(=O)[nH]c1=O [ZIDOVUDINE] | – | 0% | 18% | 35000 | 500 | 25% | 600 | 152000 | 60000 | 12000 | 0% | 0% | 91%
4 | Cc1cn([C@H]2C[C@H](N=[N+]=[N-])[C@@H](COP(=O)(O)OC[C@H]3OC(O)[C@@H](O)[C@@H](O)[C@@H]3O)O2)c(=O)[nH]c1=O (some centres undefined) | – | 0% | 0% | 133000 | 12000 | 2% | – | – | – | – | – | – | –
5 | CCCCCCCCCCCCCCCCOP(=O)(OC[C@H]1OC(O)[C@@H](O)[C@@H](O)[C@@H]1O)OC[C@H]1OC(n2cc(C)c(=O)[nH]c2=O)C[C@@H]1N=[N+]=[N-] (some centres undefined) | – | – | – | – | – | – | 500 | 227000 | 27000 | 20000 | 0% | 0% | 0%
6 | CCCCCCCCCCCCCCCCOP(=O)(OCCO[C@H]1O[C@H](CO)[C@@H](O)[C@H](O)[C@@H]1O)OCC1OC(n2cc(C)c(=O)[nH]c2=O)CC1N=[N+]=[N-] (some centres undefined) | – | – | – | – | – | – | 5500 | 131000 | 30000 | 64000 | 0% | 9% | 0%
7 | CCCCCCCCCCCCCCCCOP(=O)(OC[C@H]1OC(O)[C@H](O)[C@@H](O)[C@@H]1O)OC[C@H]1OC(n2cc(C)c(=O)[nH]c2=O)C[C@@H]1N=[N+]=[N-] (some centres undefined) | – | – | – | – | – | – | 750 | 178000 | 16000 | 72000 | 14% | 0% | 0%
